{"source": "ChEMBL document CHEMBL1926607", "about": "(J Med Chem, 2011)", "key": {"[1]": {"target": "T1, 5-hydroxytryptamine receptor 1A (Homo sapiens, UniProt P08908)", "T1 sequence (P08908 whole entry)": "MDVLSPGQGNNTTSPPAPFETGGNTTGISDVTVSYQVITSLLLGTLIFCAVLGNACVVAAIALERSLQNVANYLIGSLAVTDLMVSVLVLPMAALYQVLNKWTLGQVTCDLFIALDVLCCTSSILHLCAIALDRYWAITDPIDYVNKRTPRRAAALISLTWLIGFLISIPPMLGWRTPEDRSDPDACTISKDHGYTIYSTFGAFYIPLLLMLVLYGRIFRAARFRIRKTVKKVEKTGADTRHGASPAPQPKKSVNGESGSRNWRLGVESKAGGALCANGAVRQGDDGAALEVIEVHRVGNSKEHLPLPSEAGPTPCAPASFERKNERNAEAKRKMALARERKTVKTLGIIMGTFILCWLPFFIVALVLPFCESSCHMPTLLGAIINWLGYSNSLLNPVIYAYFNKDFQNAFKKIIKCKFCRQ", "assay": "Agonist activity at human 5HT1A receptor expressed in human HeLa cells assessed as inhibition of forskolin-stimulated cAMP production […] measured after 2 hrs by RIA", "assay_type": "functional, cell-based", "method_in_brief": "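HeLa cells stably expressing the h5-HT1AR, grown in DMEM with 2 mM glutamine, 1 mM pyruvate and 10% heat-inactivated FCS, and used after 2–3 days at about 7.5 × 10^4 cells/well. After a PBS wash, cells were incubated 10 min in PBS with 0.5 mM isobutylmethylxanthine and 10 μM forskolin, with or without compound. The reaction was stopped with ice-cold ethanol, extracted 2 h and lyophilized; cAMP was measured by RIA.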"}, "[2]": {"target": "T2, 5-hydroxytryptamine receptor 1A (Rattus norvegicus, UniProt P19327)", "T2 sequence (P19327 whole entry)": "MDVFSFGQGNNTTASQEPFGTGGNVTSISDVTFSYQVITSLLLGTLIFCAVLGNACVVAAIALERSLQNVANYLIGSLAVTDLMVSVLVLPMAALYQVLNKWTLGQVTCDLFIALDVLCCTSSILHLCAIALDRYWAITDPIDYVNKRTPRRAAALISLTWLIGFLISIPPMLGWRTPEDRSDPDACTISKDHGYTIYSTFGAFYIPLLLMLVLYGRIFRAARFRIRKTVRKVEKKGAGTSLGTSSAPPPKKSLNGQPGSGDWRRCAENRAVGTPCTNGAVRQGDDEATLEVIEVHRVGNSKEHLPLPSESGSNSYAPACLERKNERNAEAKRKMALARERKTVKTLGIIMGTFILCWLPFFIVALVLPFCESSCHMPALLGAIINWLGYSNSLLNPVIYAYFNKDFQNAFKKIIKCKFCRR", "assay": "Displacement of [3H]-8-OH-DPAT from 5-HT1A receptor in Sprague-Dawley albinus rat cerebral cortex membranes after 15 mins", "assay_type": "cell membranes, Membrane"}, "[3]": {"assay": "Neuroprotective activity in Wistar rat hippocampi primary neuronal cells assessed as protection against serum-deprivation induced cell death at 10 uM after 24 hrs by MTT assay", "assay_type": "functional, Hippocampus, Primary neuron", "method_in_brief": "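Mixed neuron-glia cultures from E18 Wistar rat hippocampi (Neurobasal plus 10% FCS), used at 11 days in vitro. Medium replaced by saline to withdraw serum; cells held 24 h with compound. Cell survival measured by MTT reduction, expressed as % protection.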"}, "[4]": {"target": "T3, 5-hydroxytryptamine receptor 3A (Rattus norvegicus, UniProt P35563)", "T3 sequence (P35563 whole entry)": "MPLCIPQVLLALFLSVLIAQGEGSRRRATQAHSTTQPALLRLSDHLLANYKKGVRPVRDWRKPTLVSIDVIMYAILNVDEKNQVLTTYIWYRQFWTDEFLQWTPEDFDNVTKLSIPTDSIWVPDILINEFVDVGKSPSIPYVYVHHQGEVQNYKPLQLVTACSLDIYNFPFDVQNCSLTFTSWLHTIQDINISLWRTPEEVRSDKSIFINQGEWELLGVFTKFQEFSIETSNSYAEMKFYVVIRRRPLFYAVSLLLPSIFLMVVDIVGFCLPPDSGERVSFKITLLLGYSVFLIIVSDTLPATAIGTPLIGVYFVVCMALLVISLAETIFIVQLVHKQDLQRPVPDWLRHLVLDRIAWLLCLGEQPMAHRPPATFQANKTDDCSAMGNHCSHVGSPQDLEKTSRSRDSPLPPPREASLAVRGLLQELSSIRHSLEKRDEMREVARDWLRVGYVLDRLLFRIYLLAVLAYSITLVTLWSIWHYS", "assay": "Displacement of [3H]-LY278584 from 5HT3 receptor in Sprague-Dawley albinus rat cerebral cortex membranes after 30 mins", "assay_type": "cell membranes, Membrane"}, "[5]": {"target": "5-hydroxytryptamine receptor 4 (Rattus norvegicus, UniProt Q62758)", "sequence (Q62758 whole entry)": "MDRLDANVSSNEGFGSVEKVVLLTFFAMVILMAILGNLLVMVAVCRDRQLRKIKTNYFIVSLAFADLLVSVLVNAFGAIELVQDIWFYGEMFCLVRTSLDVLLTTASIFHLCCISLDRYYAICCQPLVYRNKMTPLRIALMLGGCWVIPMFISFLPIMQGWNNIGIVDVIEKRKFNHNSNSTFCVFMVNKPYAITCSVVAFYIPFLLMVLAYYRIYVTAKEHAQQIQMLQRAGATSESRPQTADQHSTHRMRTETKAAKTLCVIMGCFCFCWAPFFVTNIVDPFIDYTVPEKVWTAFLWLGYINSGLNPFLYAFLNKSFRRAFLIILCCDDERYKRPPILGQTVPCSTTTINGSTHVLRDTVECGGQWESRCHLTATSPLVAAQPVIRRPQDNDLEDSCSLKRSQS", "assay": "Displacement of [3H]GR113808 from 5HT4 receptor in Sprague-Dawley albinus rat striatal membranes after 30 mins by scintillation counting", "assay_type": "cell membranes, Membrane"}, "[6]": {"assay": "Neuroprotective activity in Wistar rat hippocampi primary neuronal cells assessed as protection against oxygen-glucose deprivation induced cell death at 10 uM after 18 hrs by MTT assay", "assay_type": "functional, Hippocampus, Primary neuron"}}}
{"smiles": "Cl.O=C1C2CCCN2C(=O)CN1CCCCNCC1CCc2ccccc2O1", "note": "(stereo unspecified)", "values": [{"measurement": "EC50", "setting": "[1]", "result": 123, "unit": "nM"}, {"measurement": "Ki", "setting": "[2]", "result": 21, "unit": "nM"}, {"measurement": "Activity", "setting": "[3]", "result": 13, "unit": "%"}, {"measurement": "Ki", "setting": "[4]", "result": "> 1000", "unit": "nM"}, {"measurement": "Ki", "setting": "[5]", "result": "> 1000", "unit": "nM"}, {"measurement": "Activity", "setting": "[6]", "result": 66, "unit": "%"}]}
